Compound activity as filed in PubChem BioAssay.
Rows were chosen to be rich in hits. Some 0.72% of all compounds tested hit in one or more screens of this group.
hIAP act: increases human intestinal alkaline phosphatase activity; P09923; purified human IAP, CDP-Star luminescence, 30 min; hits give high values; 1 = vehicle-only enzyme, 0 = enzyme-free background; activation factor at 10 µM; hit rate 0.16% among 330,000;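 active = activation factor of the enzyme at least 2-fold when tested at 20 µM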
Target sequence (P09923 whole entry, looked up): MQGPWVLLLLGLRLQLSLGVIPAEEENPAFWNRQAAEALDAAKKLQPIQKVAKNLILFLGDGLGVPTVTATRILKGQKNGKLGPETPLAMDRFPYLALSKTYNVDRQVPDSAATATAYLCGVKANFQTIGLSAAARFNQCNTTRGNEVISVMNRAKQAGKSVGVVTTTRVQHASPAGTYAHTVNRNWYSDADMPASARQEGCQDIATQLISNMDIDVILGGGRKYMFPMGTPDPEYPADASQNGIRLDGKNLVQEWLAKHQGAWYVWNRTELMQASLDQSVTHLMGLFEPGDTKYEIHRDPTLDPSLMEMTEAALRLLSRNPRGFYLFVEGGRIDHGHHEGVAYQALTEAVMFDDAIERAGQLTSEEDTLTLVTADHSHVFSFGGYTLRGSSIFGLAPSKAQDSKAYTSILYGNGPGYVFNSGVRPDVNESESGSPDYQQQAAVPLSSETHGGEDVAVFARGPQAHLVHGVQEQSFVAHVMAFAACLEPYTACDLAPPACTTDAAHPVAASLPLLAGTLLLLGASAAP
mIAP block: mouse IAP inhibition | hit rate 0.2% among 330,000 | inhibition, % at 10 µM | AID 2806 | purified mouse IAP, CDP-Star luminescence, 30 min;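 active = inhibition of at least 40% at 10 µM in the primary screen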;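 also: plate controls were DMSO with enzyme for no effect and no enzyme wells for full effect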
hIAP inh: human IAP inhibition | hit rate 0.12% among 330,000 | P09923 | purified IAP, CDP-Star luminescence, 30 min | inhibition, % at 10 µM;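 active = inhibition reaching a set limit with compound at 10 µM in the primary screen, cut at about 35% in these data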;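 also: plate controls were DMSO wells with enzyme for no effect and no-enzyme buffer wells for full effect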
mIAP act: mouse IAP activation. muIAP, CDP-Star luminescence, 30 min; hits give high values; 1 = vehicle-only enzyme signal, 0 = enzyme-free wells. activation factor at 10 µM. hit rate 0.24% among 330,000. AID 2805;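 active = activation factor of at least 2 at 20 µM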
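Assay system: mouse IAP enzyme / Compound: DMSO-dissolved test compounds / Timing: 30 min, room temperature / Measured by: luminescence from enzymatic CDP-Star hydrolysis / Control set: DMSO-only wells, enzyme-free buffer wells as negative control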
bIAP inh: intestinal alkaline phosphatase (bovine) inhibition | purified bovine IAP, CDP-star luminescence, 30 min | inhibition, % at 20 µM | 190,000 tested, under 10 active;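 active = over 50% inhibition of intestinal alkaline phosphatase at 20 µM in the single-dose screen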
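test system = bovine IAP enzyme | medium = DEA buffer 100 mM, pH 9.8, with MgCl2 1.0 mM, ZnCl2 0.02 mM | detection = luminescence | dosing = single compound dose of 20 µM, 2% DMSO final | incubation = 30 min reaction at room temperature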
bIAP act: intestinal alkaline phosphatase (bovine) activation; activation factor at 20 µM; purified bovine IAP, CDP-star luminescence, 30 min; hits give high values; fold of DMSO-control signal, blank-subtracted; AID 1016; hit rate 0.17% among 200,000;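 active = activation factor of 2 or more at 20 µM, a signal rise over negative controls twice the positive control's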
mIAP inh confirm: mouse IAP inhibition confirmation | shares compounds with mIAP block | hit rate 4.7% among 11,000 | AID 434971 | inhibition, % at 10 µM | purified mouse IAP, CDP-Star luminescence, 30 min;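 active = inhibition of at least 40% at 10 µM in either of the two replicates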;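 also: plate controls were DMSO wells with enzyme for no effect and buffer wells lacking enzyme for full effect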
An asterisk follows results filed as active; . = no result given.

SMILES	hIAP act	mIAP block	hIAP inh	mIAP act	bIAP inh	bIAP act	mIAP inh confirm
Cc1nc(NC(=O)c2ccccc2)sc1-c1csc(NCc2ccco2)n1	0.74	44.3*	26.0	0.557	9.8	0.9	56.2*
Brc1ccc2[nH]c3c(NCc4ccccn4)ncnc3c2c1	1.23	-22.0	-22.7	1.22	.	.	.
Cc1cc(Cn2nc(-c3ccccc3)cc2C(=O)NCc2cccc(C(F)(F)F)c2)on1	0.946	-228.5	5.4	3.29*	.	.	-124.8
COc1cccc(NC(=O)NCCCCc2ccccc2)c1	1.1	-127.1	-9.6	2.27*	.	.	-116.1
COc1ccc(C2(C#N)CCC(=O)N2c2ccccc2)cc1 (stereo unspecified)	0.871	-2.2	12.9	1.02	.	.	.
COc1cc(/C=C/C(=O)O)ccc1O	0.97	1.7	3.0	0.983	.	.	.
COc1ccc(-c2nc(-c3ccccn3)no2)cc1	1.07	5.7	-7.5	0.943	10.9	0.9	.
O=C(Nc1cccc(Cl)c1)Nc1cccc(Cl)c1	1.09	-162.7	-8.8	2.63*	-16.0	1.2	-220.9
COc1ccc(CN2CCCC(C(=O)c3ccc4c(c3)OCO4)C2)c(F)c1 (stereo unspecified)	0.97	-4.1	3.0	1.04	.	.	.
Cc1ccc(/C=C/C(=O)O)cc1S(=O)(=O)N1CCc2ccccc21	1.06	-2.2	-6.1	1.02	.	.	.
O=C(COC(=O)c1ccc(Br)o1)Nc1ncc([N+](=O)[O-])s1	0.876	60.6*	12.4	0.394	.	.	58.8*
Cc1ccc(NS(=O)(=O)c2ccc3[nH]c(=O)oc3c2)c(C)c1	0.945	79.9*	5.5	0.201	.	.	85.1*
CC(C)c1ccc(CN2CCN(C(=O)CSc3nnnn3C3CC3)CC2)cc1	0.896	-6.0	10.4	1.06	.	.	.
CCOC(=O)/C=C1\SCC(=O)N1CC(=O)Nc1cccc(F)c1	0.953	5.1	4.7	0.949	-2.8	1	.
COc1ccc(CNc2ncnc3c2[nH]c2ccccc23)cc1	1.65	-206.5	-64.5	3.06*	.	.	-171.2
O=C(CSc1nc2ccccc2c(=O)[nH]1)c1ccc(O)c(O)c1	0.934	62.2*	6.6	0.378	.	0.1	72.1*
Cc1ccc(CN2CCN(c3cccc4[nH]ccc34)CC2)cc1	0.942	-11.6	5.8	1.12	.	.	.
CCc1cccc(CC)c1NC(=O)CN1C2CCCC1CC(NC(=O)Nc1cccc(OC)c1)C2 (stereo unspecified)	1.91	-174.8	-91.4	2.75*	-38.8	1.4	-136.2
C[C@H](CO)N1C[C@H](C)[C@@H](CN(C)S(=O)(=O)c2cccs2)Oc2ccc(NC(=O)Nc3ccccc3)cc2C1=O	1.01	-221.1	-1.3	3.21*	.	.	-152.1
COc1ccc(OC)c(S(=O)(=O)Nc2ccc(O)c(Sc3ncn[nH]3)c2)c1	0.833	49.7*	16.7	0.503	13.3	0.9	51.9*
O=C(CCCC(=O)Nc1ccc(Br)cc1)N/N=C/c1ccccc1	1	5.4	-0.1	0.946	.	.	.
CC(C)CN1CCC(=O)N([C@H](COc2ccccc2)c2ccccc2)CC1	1	-2.6	-0.4	1.03	.	.	.
COc1cccc(NC(=O)NC2CCCc3ccccc32)c1 (stereo unspecified)	0.997	-183.9	0.3	2.84*	-9.3	1.1	-174.0
Cc1cc(-c2nnc(SCC(=O)Nc3c(C)cccc3C)n2N)n[nH]1	0.88	1.8	12.0	0.982	.	.	.
O=c1c(OC2OC(CO)C(O)C(O)C2OC2OC(CO)C(O)C(O)C2O)c(-c2ccc(O)cc2)oc2cc(O)cc(O)c12 (stereo unspecified)	1.11	43.3*	-11.2	0.567	.	.	55.4*
O=C(N/N=C/c1ccc(O)c(O)c1O)/C(=C/c1ccc([N+](=O)[O-])cc1)NC(=O)c1ccccc1	0.989	54.8*	1.1	0.452	42.5	0.6	59.5*
CC(C(=O)O)n1c2ccccc2c2cnn(C)c(=O)c21 (stereo unspecified)	1.1	-4.9	-9.7	1.05	.	.	.
